These results are taken from ChEMBL document CHEMBL4513216, “Probing the Open Global Health Chemical Diversity Library for Multistage-Active Starting Points for Next-Generation Antimalarials” (ACS Infect Dis, 2020).

The data set is described as follows: Toxicity liver stage against HepG2, at 10uM. It counts as cell-based. Also on record: test concentration 10 uM, cell line HepG2-A16-CD81EGFP. To be noted: human, HepG2-A16-CD81EGFP cells; read-out: INHIBITION
In a few lines:
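Uninfected HepG2-A16-CD81EGFP cells, 3 × 10^3 per well, 1536-well, plated on prespotted compound at 10 μM final, parasite-free screening media added to match infected plates; puromycin 10 μM positive, DMSO 0.5% negative; run in parallel with 48 h PbLuc assay at 37 °C, 5% CO2; viability by CellTiter-Glo luminescence, normalized to controls.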
For `COCCOc1ccccc1C(=O)N(C)Cc1ncc(C)c(OC)c1C`, the cytotoxicity at 10 µM is -1.61%. `COCC1CN(Cc2ccc(C)o2)Cc2nnn(C)c21` (stereo not given): the cytotoxicity at 10 µM is -4.53%. As for `Cc1nc(C)n(CC2CCCN(CCC(=O)NC3CCCC3)C2)n1` (stereo not given), the cytotoxicity at 10 µM is -6.73%. In the case of `c1cnc(N2CCCC3(CCN(CC4CC4)C3)C2)nc1` (stereo not given), the cytotoxicity at 10 µM is -76.9%. As to `COc1cccc([C@@H]2CCN(Cc3c[nH]c(C)n3)C[C@H]2O)c1`, the cytotoxicity at 10 µM was -2.89%. To `Cc1nc(NCc2nccn2C)cc(C2COCCN2)n1` (stereo not given) belongs 5.32%; to `O=C(NC1CC1)[C@@H]1CCO[C@@H]2CCN(CC3CCC3)C[C@H]21`, -111%; to `Cc1nc(CN2C[C@@H]3CN(C(=O)c4cccn4C)C[C@@H]3C2=O)cs1`, 1.88%. `CC(C)C(C)NC(=O)c1cc(Br)c2c(c1)OCCO2` (stereo not given): the cytotoxicity at 10 µM is -9.89%. In the case of `O=C(NCc1ccco1)[C@@H]1CCO[C@@H]2CCN(c3ncccn3)C[C@@H]21`, the cytotoxicity at 10 µM was -68.3%. On to `Cc1nc(-c2ccc(C(=O)O)cc2)cc(C2CCN(C(C)C)CC2)n1`, for which the cytotoxicity at 10 µM was -6.69%. Turning to `Cc1nc(-c2cnn(C)c2)sc1C(=O)NCc1cccc(CN(C)C)c1`, the cytotoxicity at 10 µM came to 2.46%. In the case of `CC(C)CCC(=O)N1CCCC2(CCN(Cc3ccccc3C#N)C2)C1` (stereo not given), the cytotoxicity at 10 µM is 0.129%. On to `COCCN(CCOC)c1ncccc1Cl`, for which the cytotoxicity at 10 µM amounted to 3.94%. Regarding `Cc1nc(C(=O)N2CCOC(Cc3ccc(F)cc3)C2)co1` (stereo not given), the cytotoxicity at 10 µM is -1.39%.

Turning to `Cc1cccc(CN2C[C@@H]3CCCO[C@@H]3[C@H](NS(C)(=O)=O)C2)n1`, the cytotoxicity at 10 µM is -8.06%.

As to `COc1ccccc1CNC(=O)C[S+]([O-])Cc1cc(C)on1` (stereo not given), the cytotoxicity at 10 µM is -4.92%. Take `O=c1[nH]c2c(c(=O)n1C1CCCCC1)CCC2Nc1ccccn1` (stereo not given): the cytotoxicity at 10 µM was -8.02%.

As for `Cn1cc(CCC(=O)N2CCN(Cc3ccncc3)CC2)cn1`, the cytotoxicity at 10 µM is -6.64%. As to `c1cnc(N2CCO[C@H]3CN(Cc4c[nH]cn4)C[C@H]32)cn1`, the cytotoxicity at 10 µM stood at 9.49%. As for `CCSc1ccc(C(=O)N2CC[C@](O)(CC)[C@H](O)C2)s1`, the cytotoxicity at 10 µM was -7.17%. To `CC(C)c1nc(CN(C)C(=O)CCc2ccc3c(c2)OCO3)cs1` belongs -15.8%; to `Cc1ccc(CN(C)C(=O)Cn2nc(-c3ccc(F)cc3)oc2=O)cc1`, -20.6%; to `COC[C@@H]1CC[C@H]2[C@H](CCN2S(=O)(=O)c2ccc(C)cc2)O1`, -1.05%. For `O=C(NC1CC1)N1CC[C@H]2[C@H]1CCN2c1nncs1`, the cytotoxicity at 10 µM is -4.94%. `O=C(Cn1nc2c(cc1=O)CCCC2)N[C@@H](Cc1ccccc1)C(=O)O`: the cytotoxicity at 10 µM came to 3.17%. As for `O=C(Nc1ccc(Cn2cccn2)cc1)N1CCC(CO)CC1`, the cytotoxicity at 10 µM came out at 47.8%. Regarding `COc1ccnc(N2CCCN(c3nc(C4CC4)ns3)CC2)n1`, the cytotoxicity at 10 µM came to 0.142%.

`c1cc([C@H]2C[C@@H]3CCN(Cc4nccs4)C[C@H]3O2)ncn1`: the cytotoxicity at 10 µM was -150%.

`NC(=O)Cn1cc(NC(=O)N2CCSCC2)cn1`: the cytotoxicity at 10 µM is -9.95%. Consider `Cc1oc(-c2cccc(F)c2F)nc1CN(C)CCC(C)(C)O`, for which the cytotoxicity at 10 µM was -4.47%. Turning to `c1ccc(CCN2CCOC3(CCc4ccccc43)C2)nc1` (stereo not given), the cytotoxicity at 10 µM was -4%. As to `c1cc(C2CCN(Cc3nc(-c4ccsc4)no3)CC2)[nH]n1`, the cytotoxicity at 10 µM worked out at 8.44%. On to `Cc1csc(CN(C)C(=O)Nc2cc(F)cc(N3CCCC3)c2)n1`, for which the cytotoxicity at 10 µM was 8.16%. With `Cn1ccnc1NC[C@@H]1CCC[C@@H]2CN(CC3CC3)C[C@@H]21`, the cytotoxicity at 10 µM amounted to 16%. Turning to `COc1ccccc1CNC(=O)C(C)N1CC(n2cc(C)cn2)C1` (stereo not given), the cytotoxicity at 10 µM stood at 6.15%. On to `CC1Cc2ccccc2N1C(=O)Cn1nc(-c2cccs2)cc(N)c1=O` (stereo not given), for which the cytotoxicity at 10 µM is -10.6%.

For `COc1ccc(-c2cc(C3(O)CCN(C)CC3)on2)cc1`, the cytotoxicity at 10 µM was determined as 3.89%. To `CCc1nc(C2CCCN(C(=O)c3cccc(Cl)c3)C2)no1` (stereo not given) belongs -7.55%; to `CC(Nc1ncnc2sccc12)c1cnn(C)c1` (stereo not given), -2.63%; to `Cc1c(-c2nnc(SCC(=O)O)n2C(C)c2ccccc2)cnn1C` (stereo not given), -5.43%. Regarding `Cc1cccc(N2CC3(CCN(S(=O)(=O)C4CC4)C3)C2)n1`, the cytotoxicity at 10 µM was found to be 3.86%. Regarding `Cc1nnsc1C(=O)NCCn1ccc(-c2ccncc2)n1`, the cytotoxicity at 10 µM was 1.92%. To `Clc1cc(Cl)cc(CN2CCC(NCc3cc[nH]n3)CC2)c1` belongs 11.1%; to `Cn1ccc(NC(=O)Cc2ccccc2F)n1`, 19.1%. To `O=C(CCC(=O)c1cccs1)NC1(C(=O)NCC2CC2)CCCC1` belongs -10.6%; to `O=S(=O)(N1CCCC1)N1CCN(CC2CCCO2)CC1` (stereo not given), -0.185%. To `Cn1c(CN2CCOC(CNc3cccnn3)C2)nnc1C1CC1` (stereo not given) belongs 5.18%; to `CCOc1ccc(Cl)c(C(=O)NC(C)C(N)=O)n1` (stereo not given), 7.53%; to `Cc1cc(CN(C)C(=O)NC2CCCC2)no1`, -5.85%. On to `N#Cc1c(Cl)nsc1NCc1ccc(N2CCSCC2)cc1`, for which the cytotoxicity at 10 µM was 1.24%. To `COc1ccccc1-c1cc(NC(=O)CCS(=O)(=O)C2CCCC2)[nH]n1` belongs -123%; to `CN(C)c1ccc(-c2ccnc3c2ccn3C)nn1`, 10.9%; to `CC(=O)Nc1nc(C(=O)N2CCCC2c2noc(C(C)C)n2)cs1` (stereo not given), -20.1%. To `COCCOc1ncccc1NCc1nc2ccccc2n1C` belongs 5.95%; to `CCC(=O)Nc1cccc(OCC(=O)N(C)Cc2cc(COC)[nH]n2)c1`, 1.79%. Consider `COC(=O)c1c(Cl)c(C2CC2)nc2onc(C)c12`, for which the cytotoxicity at 10 µM was found to be 10.1%. On to `Cc1cnn(CC2CCCN2C(=O)Cc2ccc3c(c2)CCO3)c1` (stereo not given), for which the cytotoxicity at 10 µM was -144%.

Take `CCCc1nc(N[C@H]2COC[C@@H]2N2CCCCC2)c2cnn(C)c2n1`: the cytotoxicity at 10 µM turned out to be 0.727%.

For `CC[C@@H]1N(CC2CCOCC2)CCC[C@]12CCC(=O)N2`, the cytotoxicity at 10 µM was determined as 18.1%. Regarding `CCCc1n[nH]cc1C(=O)N1CCC(c2nccn2CCOC)CC1`, the cytotoxicity at 10 µM was -15.3%. Take `CCCc1cc(CNC(=O)C2CCOc3ccccc3C2)on1` (stereo not given): the cytotoxicity at 10 µM is -3.8%. Regarding `Cc1nn(CC(=O)N2CCC3(CN(C)C(=O)O3)C2)c(=O)c2ccccc12` (stereo not given), the cytotoxicity at 10 µM came out at 9.74%. Regarding `O=C(COCc1ccccc1)N1CCN(Cc2ccccc2F)C(=O)C1`, the cytotoxicity at 10 µM is -3.19%. On to `CN1CCN(S(=O)(=O)c2cccnc2)c2cnccc21`, for which the cytotoxicity at 10 µM is -0.376%. To `Oc1cc(C2CCCCN2CC2CC2)nc(-c2ccncc2)n1` (stereo not given) belongs 9.77%; to `CCNC(=O)CCC(=O)NC1(c2cccc(C(F)(F)F)c2)CCC1`, -39.8%. To `CCC(C)(CC(=O)OC)NCc1noc(C)n1` (stereo not given) belongs -4.39%. Consider `CC(=O)NCc1ccc(-c2ccccc2C(=O)O)cn1`, for which the cytotoxicity at 10 µM turned out to be 1%.

For `O=C(O)c1cccc(CC2CCN(c3ncc(F)cn3)CC2)c1`, the cytotoxicity at 10 µM was -108%.
